Measured values pooled from the literature.
Lines come from different studies, so protocols differ.
Target: Dual specificity tyrosine-phosphorylation-regulated kinase 2 (DYRK2, Homo sapiens, UniProt Q92630)
Observed: enzyme activity
Action: inhibitor
Sequence (Q92630 1-601, as in one of the studies): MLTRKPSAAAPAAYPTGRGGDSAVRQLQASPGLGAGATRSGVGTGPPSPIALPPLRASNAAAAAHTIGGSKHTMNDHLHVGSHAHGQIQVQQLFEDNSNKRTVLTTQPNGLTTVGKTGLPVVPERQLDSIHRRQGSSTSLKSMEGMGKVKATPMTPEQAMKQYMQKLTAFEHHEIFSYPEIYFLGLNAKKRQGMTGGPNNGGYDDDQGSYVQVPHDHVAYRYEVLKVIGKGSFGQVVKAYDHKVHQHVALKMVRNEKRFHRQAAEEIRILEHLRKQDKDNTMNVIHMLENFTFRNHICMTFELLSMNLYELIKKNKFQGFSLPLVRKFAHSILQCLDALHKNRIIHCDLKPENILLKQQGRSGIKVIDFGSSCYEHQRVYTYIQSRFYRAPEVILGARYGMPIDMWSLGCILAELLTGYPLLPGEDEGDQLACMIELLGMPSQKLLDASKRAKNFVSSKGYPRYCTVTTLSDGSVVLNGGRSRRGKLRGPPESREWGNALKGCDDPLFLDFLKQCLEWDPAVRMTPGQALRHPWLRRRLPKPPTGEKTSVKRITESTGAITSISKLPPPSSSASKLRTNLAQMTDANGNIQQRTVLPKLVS

With `Cc1ccc(C(=O)Nc2ccc(CN3CCN(C)CC3)c(C(F)(F)F)c2)cc1C#Cc1cnc2cccnn12` the remaining activity was 80% (23.5 nM).
The remaining activity of `CC(C)(C)C(=O)c1sc(NC2CCCCC2)nc1N` is reported as 90% (10 µM).
With `CCN(CC)c1ccc(C2=NNC(=O)CC2C)cc1[N+](=O)[O-]` (stereo not shown) the remaining activity was 100% (10 µM).
With `Oc1cccc(-c2nc(N3CCOCC3)c3oc4ncccc4c3n2)c1` the remaining activity was 83% (10 µM).
For `CC(C)(O)[C@H]1CC[C@H](Nc2ccc3ncc(-c4cccc(C(F)(F)F)c4)n3n2)CC1`, the remaining activity was 59.7% (1 µM).
`CC(C)(C)c1nc2c(s1)c1nc(N)ncc1c1ccc(NS(=O)(=O)c3c(F)cccc3F)c(F)c12` gave a remaining activity of 94% (radiometric; 1 µM).
`O=C(O)c1ccc2c(c1)nc(Nc1ccccc1)c1ccncc12` has a remaining activity of 45% (radiometric; 1 µM).
For `Nc1nc(Nc2ccccc2)sc1C(=O)c1c(F)cccc1F`, the remaining activity was 79% (10 µM).
With `COc1cc(Nc2cnc(C#N)c(O[C@H](C)CN(C)C)n2)ncc1-c1cnn(C)c1` the remaining activity was 100% (radiometric; 1 µM).
`O=C(O)c1ccc2c(c1)nc(Nc1ccc3ccccc3c1)c1ccncc12` gave a remaining activity of 18% (radiometric; 1 µM).
For `O=C(Nc1cnn(-c2csc(C(=O)NC3COC3)c2)c1)Nc1c(F)cccc1Cl`, the remaining activity was 93.6% (5 µM).
With `O=C(O)c1ccc2c(c1)nc(NCCc1ccccc1)c1ccncc12` the remaining activity was 9% (radiometric; 1 µM).
`Cc1sc(C(=O)NC2COC2)cc1-n1cc(NC(=O)Nc2c(F)cccc2Cl)cn1` has a remaining activity of 96.3% (10 µM).
